Experimental data taken from ChEMBL document CHEMBL4680287, “Ibrexafungerp: An orally active β-1,3-glucan synthesis inhibitor” (Bioorg Med Chem Lett, 2021).
In brackets after ≈: the same amount, converted by molar mass.

Key:
Candida albicans [1] = assay: Antifungal activity against Candida albicans MY1055 assessed as fungal growth inhibition measured after 24 hrs in presence of 50% mouse serum by liquid microdilution method; assay type: functional
Outline: (§1)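 Broth microdilution per CLSI protocols in RPMI medium. Read-out is the MIC, the lowest concentration completely inhibiting fungal growth. Run without serum and with added serum.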

Candida albicans [2] = assay: Antifungal activity against Candida albicans MY1055 assessed as fungal growth inhibition measured after 24 hrs by liquid microdilution method; assay type: functional; outline: as §1
Aspergillus fumigatus [3] = assay: Antifungal activity against Aspergillus fumigatus MF5668 assessed inhibition of fungal growth by measuring morphological changes measured after 24 hrs by microscopy; assay type: functional; conditions: read-out: MEC
Outline: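 Microdilution per CLSI protocols in RPMI medium. Read-out is the minimum effective concentration (MEC). Run without serum and with 50% human serum.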

Candida albicans [4] = assay: Antifungal activity against Candida albicans MY1055 infected in ip dosed DBA/2 mouse model of disseminated candidiasis assessed as reduction in fungal burden in kidney administered bid for 7 days by TOKA; assay type: functional; conditions: 168 h, time 7 day
Outline: (§2)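 Murine disseminated candidiasis model (TOKA) in mice challenged with C. albicans MY1055 at 2.44 x 10^4 CFU/mouse. Dosed PO, or IP where stated. Kidneys collected aseptically 7 days after challenge and CFUs/g counted. Change in log CFU/g is relative to sham-treated controls; significance by two-tailed t test. Clearance is the percentage of kidneys below the detection limit.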

Candida albicans [5] = assay: Antifungal activity against Candida albicans MY1055 infected in DBA/2 mouse model of disseminated candidiasis assessed as reduction in fungal burden in kidney by measuring log change in colony forming units at 0.5 mg/kg, ip bid for 7 days by TOKA; assay type: functional; conditions: time 7 day; outline: as §2
Candida albicans [6] = assay: Antifungal activity against Candida albicans MY1055 infected in DBA/2 mouse model of disseminated candidiasis assessed as reduction in fungal burden in kidney by measuring log change in colony forming units at 0.0078 mg/kg, ip bid for 7 days by TOKA; assay type: functional; conditions: time 7 day; outline: as §2
Aspergillus fumigatus [7] = assay: Antifungal activity against Aspergillus fumigatus MF5668 infected in DBA/2N mouse assessed as mean survival time at 0.125 mg/kg, ip bid administered for 7 days starting from 15 to 30 mins post infection and measured up to 21 days; assay type: functional; conditions: time 7 day
Outline: (§3)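 DBA/2N mice were challenged IV with A. fumigatus MF5668 at 6.7 x 10^5 CFU/mouse, then dosed IP twice daily for 7 days. Survival was followed over a 21-day model, and mean survival time in days was recorded per dose group. A sham-treated control group was run alongside.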

Candida albicans [8] = assay: Antifungal activity against Candida albicans MY1055 infected in DBA/2 mouse model of disseminated candidiasis assessed as reduction in fungal burden in kidney by measuring log change in colony forming units at […], po bid for 7 days by TOKA; assay type: functional; conditions: time 7 day; outline: as §2
Aspergillus fumigatus [9] = assay: Antifungal activity against Aspergillus fumigatus MF5668 infected in DBA/2N mouse assessed as mean survival time at 0.03 mg/kg, ip bid administered for 7 days starting from 15 to 30 mins post infection and measured up to 21 days; assay type: functional; conditions: time 7 day; outline: as §3
Candida albicans [10] = assay: Antifungal activity against Candida albicans MY1055 infected in DBA/2 mouse model of disseminated candidiasis assessed as reduction in fungal burden in kidney by measuring log change in colony forming units at 0.03 mg/kg, ip bid for 7 days by TOKA; assay type: functional; conditions: time 7 day; outline: as §2
[11] = Inhibition of beta-1,3-glucan synthase in Candida albicans MY1055 microsomal membrane assessed as inhibition of TCA-insoluble material formation using UDP-[3H]-glucose as substrate incubated for 2 hrs in presence of GTP by radioactivity-based assay; assay type: microsomes, Microsome
Outline: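 GS IC50 measured using Candida albicans MY1055 microsomal membrane fragments as the enzyme source.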

Aspergillus fumigatus [12] = assay: Antifungal activity against Aspergillus fumigatus MF5668 infected in DBA/2N mouse assessed as mouse survival at 0.5 mg/kg, ip bid administered for 7 days starting from 15 to 30 mins post infection and measured up to 21 days relative to control; assay type: functional; conditions: 168 h, time 7 day
Outline: (§4)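 DBA/2N mice were infected IV with A. fumigatus MF5668 (6.7 x 10^5 CFU/mouse) and treated IP bid for 7 days. Percent survival per dose group was scored at the end of the 21-day survival model and compared with the sham-treated control group.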

Aspergillus fumigatus [13] = assay: Antifungal activity against Aspergillus fumigatus MF5668 infected in DBA/2N mouse assessed as mouse survival at 2 mg/kg, ip bid administered for 7 days starting from 15 to 30 mins post infection and measured up to 21 days relative to control; assay type: functional; conditions: 168 h, time 7 day; outline: as §4
Candida albicans [14] = assay: Antifungal activity against Candida albicans MY1055 infected in DBA/2 mouse model of disseminated candidiasis assessed as reduction in fungal burden in kidney by measuring log change in colony forming units at 0.125 mg/kg, po bid for 7 days by TOKA; assay type: functional; conditions: time 7 day; outline: as §2
Aspergillus fumigatus [15] = assay: Antifungal activity against Aspergillus fumigatus MF5668 infected in ip dosed DBA/2N mouse assessed as 90% mouse survival administered bid administered for 7 days starting from 15 to 30 mins post infection and measured up to 21 days; assay type: functional; conditions: 168 h, time 7 day
Aspergillus fumigatus [16] = assay: Antifungal activity against Aspergillus fumigatus MF5668 infected in DBA/2N mouse assessed as mouse survival at 0.125 mg/kg, ip bid administered for 7 days starting from 15 to 30 mins post infection and measured up to 21 days relative to control; assay type: functional; conditions: 168 h, time 7 day; outline: as §4
Aspergillus fumigatus [17] = assay: Antifungal activity against Aspergillus fumigatus MF5668 infected in ip dosed DBA/2N mouse assessed as 50% mouse survival administered bid administered for 7 days starting from 15 to 30 mins post infection and measured up to 21 days; conditions: 168 h
Candida albicans [18] = assay: Antifungal activity against Candida albicans MY1055 infected in DBA/2 mouse model of disseminated candidiasis assessed as reduction in fungal burden in kidney by measuring log change in colony forming units at 0.125 mg/kg, ip bid for 7 days by TOKA; assay type: functional; conditions: time 7 day; outline: as §2
Candida albicans [19] = assay: Antifungal activity against Candida albicans MY1055 infected in DBA/2 mouse model of disseminated candidiasis assessed as reduction in fungal burden in kidney by measuring log change in colony forming units at 0.03 mg/kg, po bid for 7 days by TOKA; assay type: functional; conditions: time 7 day; outline: as §2
Aspergillus fumigatus [20] = assay: Antifungal activity against Aspergillus fumigatus MF5668 infected in DBA/2N mouse assessed as mouse survival at 0.03 mg/kg, ip bid administered for 7 days starting from 15 to 30 mins post infection and measured up to 21 days relative to control; assay type: functional; conditions: 168 h, time 7 day; outline: as §4

With `CC[C@H](C)C[C@H](C)CCCCCCCCC(=O)N[C@H]1C[C@@H](O)[C@@H](NCCN)NC(=O)[C@@H]2[C@@H](O)CCN2C(=O)[C@H]([C@H](O)CCN)NC(=O)[C@H]([C@H](O)[C@@H](O)c2ccc(O)cc2)NC(=O)[C@@H]2C[C@@H](O)CN2C(=O)[C@H]([C@@H](C)O)NC1=O` [CASPOFUNGIN] the MIC (Candida albicans [1]) was 0.25 µg/mL, the MIC (Candida albicans [2]) was 0.06 µg/mL (≈ 0.0549 µM) and the minimal effective concentration (Aspergillus fumigatus [3]) was < 0.03 µg/mL. The ED99 (Candida albicans [4]) was < 0.1 µg/kg, the Activity (Candida albicans [5]) was -3.96 deltalog10CFU and the Activity (Candida albicans [6]) was -3.62 deltalog10CFU. For the same compound, the MST (Aspergillus fumigatus [7]) was 14.7 days, the Activity (Candida albicans [8]) was -4.2 deltalog10CFU and the MST (Aspergillus fumigatus [9]) was 13.1 days. It also gave an Activity (Candida albicans [10]) of -3.28 deltalog10CFU, an IC50 [11] of 1 ng/mL and a survival at 0.5 mg/kg (Aspergillus fumigatus [12]) of 90%. For the same compound, the survival at 2 mg/kg (Aspergillus fumigatus [13]) was 90%, the Activity (Candida albicans [14]) was -4.2 deltalog10CFU and the ED90 (Aspergillus fumigatus [15]) was 0.83 mg/kg. It also gave a survival at 0.125 mg/kg (Aspergillus fumigatus [16]) of 60%, an ED50 (Aspergillus fumigatus [17]) of 0.07 mg/kg and an Activity (Candida albicans [18]) of -4 deltalog10CFU. For the same compound, the Activity (Candida albicans [19]) was -2.3 deltalog10CFU and the survival at 0.03 mg/kg (Aspergillus fumigatus [20]) was 50%.
